Data set [1] relates to Plasmodium falciparum. The data set can be described thus: Antimalarial activity Plasmodium falciparum D6 after 72 hrs by SYBR Green I based fluorescence assay. Type of data set: functional, organism-based. The note with it: D6, 72 h. The method in brief:
(§1)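 P. falciparum (D6 pansensitive; Dd2 MDR) cultured under standard conditions and grown 72 h with varying compound concentrations, chloroquine positive control or no drug, each condition in quadruplicate. Growth measured by SYBR Green I fluorescence with minor modifications; IC50 = concentration inhibiting growth by 50%.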

For data set [2], the system named is Plasmodium falciparum. The data set can be described thus: Antimalarial activity multidrug-resistant Plasmodium falciparum Dd2 after 72 hrs by SYBR Green I based fluorescence assay. Type of data set: functional, organism-based. The note with it: Dd2, 72 h. The method in brief:
as §1

Data set [3] in a line: Toxicity in C57BL/6J mouse splenic lymphocytes after 72 hrs by Alamar blue Assay. The note with it: splenic lymphocyte. Type of data set: cell-based. The method in brief:
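Splenic lymphocytes from C57BL/6J mice washed, then stimulated with 1 μg/mL concanavalin A in RPMI/10% FBS with 50 μM β-mercaptoethanol. Seeded at 2 × 10^5 cells/well with serially diluted compound for 72 h at 37 °C, 5% CO2. Resazurin added (final 10 μM) for another 24 h; fluorescence read at ex 560/em 590 nm.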
Background: Resazurin is reduced to fluorescent resorufin, in cell work by metabolically active cells.

For data set [4], the system named is Plasmodium yoelii. Nature of the data set: Antimalarial activity Plasmodium yoelii infected in CF-1 mouse assessed as reduction of parasitemia at 25 mg/kg, po qd for 3 days administered 24 hrs after infection measured after 24 hrs last dose relative to control. Details: scale not given: the % may be the effect or the level left. In kind it is functional. An outline of the steps:
(§2)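 Female outbred CF-1 mice infected iv (tail vein) with 5 × 10^5 P. yoelii Kenya-infected erythrocytes. Groups of five given compound or vehicle alone by gavage in caprylic/capric triglyceride once daily for 3 days starting 24 h post-infection. One day after last dose, Giemsa-stained thin smears scored microscopically for % infected erythrocytes vs untreated controls. Group mean weight day 3 vs day 0. Smear-negative mice followed; parasite-free at 28 days counted cured.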

For data set [5], the system named is Mus musculus. Nature of the data set: Toxicity in Plasmodium yoelii infected CF-1 mouse assessed as weight loss at 5 mg/kg, po qd for 3 days relative to control. Details: dose 5 mg/kg, route oral. The note with it: in vivo, 72 h. In kind it is organism-based. An outline of the steps: (§3)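 Female outbred CF-1 mice were infected i.v. via the tail vein with 5 × 10^5 P. yoelii Kenya-infected erythrocytes, in groups of five. Compound or vehicle alone was given by gavage in caprylic/capric triglyceride once daily for 3 days, starting 24 h post-infection. One day after the last dose, Giemsa-stained thin smears were scored by microscopy for % parasitemia versus untreated controls. Group mean weight was recorded as day 3 versus day 0.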

Data set [6] deals with Mus musculus. The data set can be described thus: Toxicity in Plasmodium yoelii infected CF-1 mouse assessed as weight loss at 25 mg/kg, po qd for 3 days relative to control. In kind it is organism-based. More on the design: dose 25 mg/kg, route oral. The note with it: in vivo, 72 h. The method in brief:
as §3

The test system of data set [7] is Plasmodium yoelii. The data set can be described thus: Antimalarial activity Plasmodium yoelii infected in CF-1 mouse assessed as reduction of parasitemia at 5 mg/kg, po qd for 3 days administered 24 hrs after infection measured after 24 hrs last dose relative to control. In kind it is functional. More on the design: scale not given: the % may be the effect or the level left. An outline of the steps:
as §3

Data set [8] relates to Plasmodium yoelii. The data set can be described thus: Antimalarial activity Plasmodium yoelii infected in CF-1 mouse assessed as complete parasite clearance at 100 mg/kg, po qd for 3 days administered 24 hrs after infection measured after 24 hrs last dose. Type of data set: functional, organism-based. Details: dose 100 mg/kg. An outline of the steps: as §2
Data set [9] concerns Mus musculus. Nature of the data set: Toxicity in Plasmodium yoelii infected CF-1 mouse assessed as temporary weight loss at 100 mg/kg, po qd for 3 days. More on the design: dose 100 mg/kg, route oral. Type of data set: organism-based. The note with it: in vivo, 72 h. An outline of the steps:
as §2

Molecules are shown by their SMILES. Active and inactive are the calls of the source. The rule behind the calls is not given here.

In ChEMBL document CHEMBL1811838, “Antimalarial activity of natural and synthetic prodiginines” (J Med Chem, 2011) one finds IC50 and Activity data, which are given here for eight compounds.

By IC50 is commonly meant the concentration at which inhibition is half-maximal.

For `CCCc1cc(CCC2CCCCC2)c(/C=C2\N=C(c3ccc[nH]3)C=C2OC)[nH]1`, the IC50 in the data set on Plasmodium falciparum [1] was 1.7 nM; in the data set on Plasmodium falciparum [2], 1.3 nM; in data set [3] it was less than 125 nM. The Activity with Plasmodium yoelii [4] is recorded as 100%; in the data set with Mus musculus [5], 101.5%; in the data set on Mus musculus [6], 84.5%; with Plasmodium yoelii [7], 97%.
Compound `CCC1CCCCCCCCC2=N/C(=C\c3[nH]c(-c4ccc[nH]4)cc3OC)C1=C2` (stereo not drawn) [METACYCLOPRODIGININE] had an IC50 with Plasmodium falciparum [1] of 1.7 nM. The results for the Activity in the data set on Plasmodium yoelii [4] and in the data set with Mus musculus [9] were more than 99% and “Toxic”, respectively. Moreover, the result in the data set with Plasmodium yoelii [8] was Active.
Turning to `CCCc1cc(Cc2ccc(Cl)cc2)c(/C=C2\N=C(c3ccc[nH]3)C=C2OC)[nH]1`, the IC50 in the data set with Plasmodium falciparum [1] was 3 nM; with Plasmodium falciparum [2], 2.6 nM; in data set [3], less than 125 nM. The Activity in the data set with Plasmodium yoelii [4] is given as 100%; with Mus musculus [5] it was 102.9%; with Mus musculus [6] it was 87.6%; in the data set with Plasmodium yoelii [7], 94%.
`CCCCCCCCc1cc(Cc2ccc(Cl)cc2)c(/C=C2\N=C(c3ccc[nH]3)C=C2OC)[nH]1`: the IC50 was determined as 16 nM in the data set on Plasmodium falciparum [1], 12 nM in the data set on Plasmodium falciparum [2] and 1100 nM in data set [3]. Besides, the Activity in the data set with Plasmodium yoelii [4] is 100%; in the data set on Mus musculus [5] it was 100.2%; in the data set with Mus musculus [6] it was 93.4%; with Plasmodium yoelii [7], 72%.
As for `COC1=CC(c2ccc[nH]2)=N/C1=C\c1[nH]ccc1Cc1ccc(Cl)cc1`, the IC50 in the data set with Plasmodium falciparum [1] is 65 nM; in the data set on Plasmodium falciparum [2] it was 81 nM; in data set [3], less than 125 nM. The Activity in the data set on Plasmodium yoelii [4] stood at 90%; with Mus musculus [5] it was 101.2%; in the data set on Mus musculus [6], 105%; in the data set with Plasmodium yoelii [7], 38%.
Turning to `CCCCCCCCc1cc(CCC)c(/C=C2\N=C(c3ccc[nH]3)C=C2OC)[nH]1`, the IC50 in the data set on Plasmodium falciparum [1] is 2.9 nM; in the data set on Plasmodium falciparum [2], 2.7 nM; in data set [3], less than 125 nM. In addition, the Activity in the data set on Plasmodium yoelii [4] came out at 100%; in the data set with Mus musculus [5], 100.1%; in the data set with Mus musculus [6], 92.4%; in the data set with Plasmodium yoelii [7], 90%.
As for `COC1=CC(c2ccc[nH]2)=N/C1=C\c1[nH]c(Cc2ccc(Cl)cc2)cc1Cc1ccc(Cl)cc1`, the half-maximal inhibitory concentration (IC50) in the data set on Plasmodium falciparum [1] is 6.1 nM; with Plasmodium falciparum [2], 4.8 nM; in data set [3] it was less than 125 nM. Also, the Activity came out at 100% in the data set with Plasmodium yoelii [4], 107.5% in the data set with Mus musculus [5], 102.5% in the data set on Mus musculus [6] and 92% in the data set on Plasmodium yoelii [7].
In the case of `CCCCCCc1cc(Cc2ccc(Cl)cc2)c(/C=C2\N=C(c3ccc[nH]3)C=C2OC)[nH]1`, the half-maximal inhibitory concentration (IC50) in the data set with Plasmodium falciparum [1] is 2 nM; in the data set with Plasmodium falciparum [2] it was 1.8 nM; in [3], less than 125 nM. Further, the Activity came to 100% in the data set with Plasmodium yoelii [4], 100.3% in the data set on Mus musculus [5], 96% in the data set with Mus musculus [6] and 99% with Plasmodium yoelii [7].
